Screens from PubChem BioAssay.
Shown is part of a subset that was picked to be rich in hits.
A1 apoptosis 2 = blocks A1, raising caspase activity; caspase activation, % (no concentration beside the values); MEF A1-2A-BIM cells, caspase-Glo luminescence, 3 h; percent of clofoctol response, DMSO zero; 24,000 tested, under 10 active; in the data active means caspase activation above about 5.9%
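system = A1-2A-BIM-expressing MEF cells | quantity = 2500 MEF cells/well | dosing = 50 nL compound per well, pinned | schedule = overnight cell settling, then 3 h compound exposure, 37 °C | signal = luminescence from DEVD-luciferin Caspase-Glo reagent, 1:1 in 50 mM HEPES, 1 h RT | read-out = Caspase-3/7 activation, seen as rise in luminescence signal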
INS-1E rescue = rescue of cytokine-induced death in INS-1E beta cells; INS-1E cytokine-induced death, ATP luminescence, 48 h; normalised: neutral wells 0, positive control 100; protection from cytokine-induced ATP loss, % at 10 µM; hit rate 0.1% among 20,000;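 active means mean replicate protection from cytokine-induced ATP loss at least 50% and at least 75% of replicates each reaching 50%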
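Test system: INS-1E rat cells | Quantity: 8000 cells per well | Medium: Phenol-red-free RPMI with 5% fetal bovine serum | Reagent: Cytokine cocktail of IFN-γ, TNF-α and IL-1β | Doses: One compound concentration, pin transfer | Timing: 48 h co-treatment, 10 min post-lysis read | Technique: Luminescent ATP assay (CellTiter-Glo)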
T cruzi intra = inhibitors of intracellular Trypanosoma cruzi; intracellular Trypanosoma cruzi in host cells, plate reader; activity score (inhibition), % at 5.01 µM; hit rate 4.9% among 22,000; AID 651903; in the data active means activity score above about 55%;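 further: parasites and compound incubated about four days before reading; 0% = median of neutral control wells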
Starred values were filed as active, the others as inactive; ? = inconclusive; nt = no result shown.

SMILES | A1 apoptosis 2 | INS-1E rescue | T cruzi intra
C[C@@H]1CN([C@H](C)CO)C(=O)c2cccc(NC(=O)c3ccncc3)c2O[C@H]1CN(C)CC1CC1 | 1 | 5 | 56*
C[C@@H]1CN([C@@H](C)CO)C(=O)c2cccc(NC(=O)c3nc4ccccc4s3)c2O[C@@H]1CN(C)C(=O)NC1CCCCC1 | 0 | -7 | 3
O=C(CCCCCCC(=O)Nc1ccccc1O)N/N=C/c1ccc(OCCO)cc1 | 0 | -13 | -3
CC(C)(C)OC(=O)Nc1cccc(/C=N/NC(=O)CCCCC(=O)NO)c1 | nt | 21 | 5
C[C@@H]1CN([C@@H](C)CO)C(=O)c2cccc(NC(=O)C3CCCCC3)c2O[C@H]1CN(C)Cc1ccc(-c2ccccc2)cc1 | nt | -39 | 71*
O=C(NO)c1cccc(C(=O)N/N=C/Cc2ccccc2)c1 | -1 | -4 | -11
C[C@@H]1CCCCO[C@H](CN(C)Cc2ccc(C(F)(F)F)cc2)[C@@H](C)CN([C@H](C)CO)C(=O)c2cc(NC(=O)NC3CCCCC3)ccc2O1 | nt | -14 | 44
C[C@H]1CN([C@@H](C)CO)C(=O)Cc2cc(NC(=O)NC3CCCCC3)ccc2O[C@H]1CN(C)Cc1ccc(C(=O)Nc2ccccc2N)cc1 | -2 | 3 | 67*
Cc1cc(C(=O)Nc2cccc3c2O[C@@H](CN(C)C(=O)Nc2ccccc2)[C@@H](C)CN([C@H](C)CO)C3=O)n(C)n1 | -1 | 4 | 61*
C[C@H]1CN([C@@H](C)CO)C(=O)c2cc(NC(=O)c3ccncc3)ccc2O[C@@H]1CN(C)Cc1ccc(-c2ccccc2)cc1 | 0 | 3 | -15
C[C@@H]1CN([C@H](C)CO)C(=O)Cc2cc(NC(=O)Nc3ccc4c(c3)OCO4)ccc2O[C@@H]1CN(C)Cc1ccc(Cl)c(Cl)c1 | 0 | -32 | 74*
C[C@@H]1CN([C@@H](C)CO)C(=O)c2cccc(NC(=O)Nc3ccc4c(c3)OCO4)c2O[C@H]1CN(C)Cc1ccc(C(=O)Nc2ccccc2N)cc1 | 1 | -1 | 68*
C[C@@H]1CCCCO[C@H](CN(C)C(=O)Nc2ccc(C(F)(F)F)cc2)[C@@H](C)CN([C@H](C)CO)C(=O)c2cc(NC(=O)Nc3ccccc3)ccc2O1 | 1 | -29 | 57*
C[C@H](CO)N1C[C@H](C)[C@H](CN(C)Cc2ccccc2)Oc2c(NC(=O)c3nc4ccccc4s3)cccc2C1=O | 1 | -26 | 49
C[C@H](CO)N1C[C@H](C)[C@H](CN(C)Cc2ccc3c(c2)OCO3)Oc2ccc(NC(=O)NC3CCCCC3)cc2C1=O | 0 | nt | 56*
Cc1noc(C)c1S(=O)(=O)Nc1ccc2c(c1)C(=O)N([C@H](C)CO)C[C@H](C)[C@@H](CN(C)S(=O)(=O)c1cccs1)OCCCC[C@H](C)O2 | 1 | nt | nt
C[C@H]1CN([C@@H](C)CO)C(=O)c2cc(NC(=O)Nc3ccccc3)ccc2O[C@@H]1CN(C)S(=O)(=O)c1ccc(F)cc1 | 1 | 7 | -14
COc1ccc(S(=O)(=O)Nc2ccc3c(c2)C(=O)N([C@H](C)CO)C[C@@H](C)[C@H](CN(C)C(=O)Nc2ccc(F)cc2)OCCCC[C@H](C)O3)cc1 | 0 | nt | nt
C[C@@H]1CN([C@H](C)CO)C(=O)c2cccc(NC(=O)c3nc4ccccc4s3)c2O[C@H]1CN(C)Cc1ccncc1 | -1 | -10 | 18
CO[C@H]1O[C@H](CO)[C@@H](OC(=O)Nc2ccc3c(c2)OCO3)[C@H](OC(=O)Nc2ccccc2)[C@@H]1OC(=O)Nc1ccccc1 | -2 | nt | nt
Cc1noc(C)c1S(=O)(=O)Nc1ccc2c(c1)C(=O)N([C@H](C)CO)C[C@H](C)[C@@H](CN(C)C(=O)Cc1ccccc1)OCCCC[C@H](C)O2 | 0 | nt | nt
C[C@@H]1CN([C@@H](C)CO)C(=O)Cc2cc(NS(=O)(=O)c3ccc(F)cc3)ccc2O[C@@H]1CN(C)Cc1ccc(C(F)(F)F)cc1 | -1 | -41 | ?
Cc1cc(C(=O)Nc2cccc3c2O[C@H](CN(C)CC2CC2)[C@H](C)CN([C@@H](C)CO)C3=O)n(C)n1 | 0 | -7 | 61*
C[C@@H]1CN([C@H](C)CO)C(=O)c2cc(NC(=O)Nc3ccc4c(c3)OCO4)ccc2O[C@@H]1CN(C)Cc1ccc(-c2ccccc2)cc1 | 0 | -25 | 88*
C[C@@H]1CN([C@@H](C)CO)C(=O)c2cccc(NC(=O)C3CCOCC3)c2O[C@H]1CN(C)C(=O)Nc1ccc(C(F)(F)F)cc1 | -1 | 3 | -17
SMILES | A1 apoptosis 2 | INS-1E rescue | T cruzi intra
COc1ccc(S(=O)(=O)Nc2ccc3c(c2)C(=O)N([C@H](C)CO)C[C@H](C)[C@@H](CN(C)C(=O)Nc2ccc(F)cc2)OCCCC[C@@H](C)O3)cc1 | nt | 1 | 5
C[C@H](CO)N1C[C@H](C)[C@H](CN(C)Cc2ccc(C(=O)Nc3ccccc3N)cc2)Oc2c(cccc2N(C)C)C1=O | nt | 21 | 56*
C[C@@H]1CN([C@@H](C)CO)C(=O)Cc2cc(NC(=O)Nc3ccc(F)cc3)ccc2O[C@@H]1CN(C)Cc1ccc(C(F)(F)F)cc1 | nt | -32 | 80*
C[C@@H]1CN([C@@H](C)CO)C(=O)c2cc(NC(=O)Nc3ccccc3)ccc2O[C@@H](C)CCCCO[C@H]1CN(C)S(=O)(=O)c1ccc(Cl)cc1 | 0 | nt | nt
COc1cccc(S(=O)(=O)N(C)C[C@@H]2Oc3ncc(C#Cc4ccccc4)cc3C(=O)N([C@H](C)CO)C[C@@H]2C)c1 | -1 | nt | 62*
Cc1cc(C(=O)Nc2cccc3c2O[C@@H](CN(C)CC2CC2)[C@H](C)CN([C@H](C)CO)C3=O)n(C)n1 | -1 | 1 | 4
O=C(CCCCCC(=O)N/N=C/c1ccc(-n2ccnc2)cc1)NO | nt | 22 | -4
C[C@H](CO)N1C[C@H](C)[C@H](CN(C)S(C)(=O)=O)Oc2ncc(-c3cc4ccccc4o3)cc2C1=O | nt | nt | 14
C[C@@H]1CN([C@H](C)CO)C(=O)Cc2cc(NS(=O)(=O)c3ccc(Cl)cc3)ccc2O[C@@H]1CN(C)Cc1ccc(Oc2ccccc2)cc1 | nt | -27 | 61*
C[C@@H]1CCCCO[C@H](CN(C)C(=O)NC2CCCCC2)[C@@H](C)CN([C@H](C)CO)C(=O)c2cc(NC(=O)Nc3ccc(C(F)(F)F)cc3)ccc2O1 | nt | -9 | 64*
C[C@H]1CCCCO[C@H](CN(C)S(=O)(=O)c2ccccc2)[C@@H](C)CN([C@@H](C)CO)C(=O)c2cc(NC(=O)CCCN(C)C)ccc2O1 | -1 | nt | nt
C[C@@H]1CCCCO[C@@H](CN(C)Cc2ccc3c(c2)OCO3)[C@H](C)CN([C@H](C)CO)C(=O)c2cc(NC(=O)CCC(F)(F)F)ccc2O1 | 0 | nt | nt
C[C@@H]1CN([C@H](C)CO)C(=O)c2cccc(NC(=O)c3cnccn3)c2O[C@@H]1CN(C)Cc1ccc(Cl)c(Cl)c1 | 0 | -20 | 26
C[C@@H]1CN([C@H](C)CO)C(=O)Cc2cc(NC(=O)Cc3cn(C)c4ccccc34)ccc2O[C@H]1CN(C)Cc1ccc(-c2ccccc2)cc1 | 0 | -3 | 64*
Cc1noc(C)c1NC(=O)N(C)C[C@H]1OCCCC[C@H](C)Oc2ccc(NS(=O)(=O)c3cn(C)cn3)cc2C(=O)N([C@H](C)CO)C[C@@H]1C | 0 | nt | nt
Nc1cccc(COc2ccc(/C=C/C(=O)NO)cc2)c1 | -1 | nt | nt
COc1ccc(NC(=O)Nc2cccc3c2O[C@H](CN(C)S(=O)(=O)c2ccc(OC)cc2)[C@@H](C)CN([C@H](C)CO)C3=O)cc1 | 0 | 2 | -11
C[C@H]1CN([C@@H](C)CO)C(=O)c2cccc(NC(=O)c3ccncc3)c2O[C@@H]1CN(C)Cc1ccc(Cl)c(Cl)c1 | -2 | -10 | 77*
